Measurements as given in ChEMBL document CHEMBL1144630, “Indole derivatives as potent inhibitors of 5-lipoxygenase: design, synthesis, biological evaluation, and molecular modeling” (Bioorg Med Chem Lett, 2007).

Molecular target: T1, Polyunsaturated fatty acid 5-lipoxygenase (Rattus norvegicus, UniProt P12527)
T1 sequence (P12527 whole entry): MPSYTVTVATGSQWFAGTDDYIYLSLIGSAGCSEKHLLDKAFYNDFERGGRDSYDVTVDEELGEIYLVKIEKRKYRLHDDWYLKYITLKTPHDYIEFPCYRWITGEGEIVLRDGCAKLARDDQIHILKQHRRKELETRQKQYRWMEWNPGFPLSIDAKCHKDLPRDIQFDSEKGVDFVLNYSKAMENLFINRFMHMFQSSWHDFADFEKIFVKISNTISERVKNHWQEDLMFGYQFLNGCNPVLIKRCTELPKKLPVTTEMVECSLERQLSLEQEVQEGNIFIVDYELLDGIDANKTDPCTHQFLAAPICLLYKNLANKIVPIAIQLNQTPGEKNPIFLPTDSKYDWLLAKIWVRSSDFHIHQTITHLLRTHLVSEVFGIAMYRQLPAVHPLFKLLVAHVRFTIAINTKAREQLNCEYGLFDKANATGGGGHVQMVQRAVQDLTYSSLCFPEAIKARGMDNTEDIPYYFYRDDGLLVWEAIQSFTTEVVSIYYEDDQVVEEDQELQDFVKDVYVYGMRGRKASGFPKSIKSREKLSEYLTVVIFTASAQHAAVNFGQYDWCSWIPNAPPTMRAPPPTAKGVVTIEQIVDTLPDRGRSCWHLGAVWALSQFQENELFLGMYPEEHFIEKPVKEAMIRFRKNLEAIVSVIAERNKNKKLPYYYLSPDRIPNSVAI
Assay: Inhibition of 5-LOX in rat peritoneal leukocytes
Format: cell-based
Details: not given
Summary of the method: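 Cell-based 5-LOX assay in rat peritoneal leukocytes, quantified with a commercial kit. Selected compounds went on to concentration–response testing to derive IC50. Values are means of three determinations, each within 10% of the mean.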

Structure (SMILES)	IC50
O=C(CCc1cn(Cc2ccccc2)c2ccccc12)N1CCOCC1	3.17 µM
Cc1c(CCCC(=O)N2CCOCC2)c2cc(Cl)ccc2n1Cc1ccccc1	0.95 µM
CC(C)(C)OC(=O)N1CCN(C(=O)CCCc2c[nH]c3ccccc23)CC1	0.74 µM
O=C(CCCc1cn(Cc2ccccc2)c2ccccc12)N1CCNCC1	0.85 µM
COc1ccc2[nH]c(C)c(CCCC(=O)N3CCOCC3)c2c1	3.16 µM
O=C(Cc1cn(Cc2ccc(Cl)c(Cl)c2)c2ccccc12)N1CCOCC1	0.87 µM
COc1ccc2c(c1)c(CCCC(=O)N1CCOCC1)c(C)n2C(=O)c1ccc(Cl)cc1	2.25 µM
O=C(CCCc1cn(Cc2ccccc2)c2ccccc12)N1CCOCC1	74 µM
Cc1[nH]c2ccc(Cl)cc2c1CCCC(=O)N1CCOCC1	1.33 µM
O=C(CCCc1c[nH]c2ccccc12)N1CCOCC1	2.06 µM
COC1(c2cc(F)cc(OCCc3c[nH]c4ccccc34)c2)CCOCC1	2.38 µM

Molecular target: T2, Polyunsaturated fatty acid 5-lipoxygenase (Rattus norvegicus) (UniProt P12527)
T2 sequence (whole entry): T1 sequence (P12527 whole entry)
Details: at 5 µM

Structure (SMILES)	inhibition
CS(=O)(=O)N1CCN(C(=O)CCCc2cn(Cc3ccccc3)c3ccccc23)CC1	23.9%
c1ccc(Cn2cc(CCCCN3CCOCC3)c3ccccc32)cc1	41.6%
O=C(CCc1cn(Cc2ccccc2)c2ccccc12)N1CCOCC1	63.8%
Cc1c(CCCC(=O)N2CCOCC2)c2cc(Cl)ccc2n1Cc1ccccc1	80.2%
CC(C)(C)OC(=O)N1CCN(C(=O)CCCc2c[nH]c3ccccc23)CC1	84.1%
O=C(Cc1cn(Cc2ccccc2)c2ccccc12)N1CCOCC1	41.4%
Cc1ccc(Cn2cc(CCC(=O)N3CCOCC3)c3ccccc32)cc1	55.2%
O=C(Cc1c[nH]c2ccccc12)N1CCOCC1	15.9%
O=C(Cc1cn(C(=O)c2ccccc2)c2ccccc12)N1CCOCC1	21%
O=C(CCCc1cn(Cc2ccccc2)c2ccccc12)N1CCNCC1	95.4%
COc1ccc2[nH]c(C)c(CCCC(=O)N3CCOCC3)c2c1	72.9%
COc1ccc2c(c1)c(CCCC(=O)N1CCNCC1)c(C)n2Cc1ccccc1	64.6%
O=C(CCCc1cn(Cc2ccc(Cl)c(Cl)c2)c2ccccc12)N1CCOCC1	26.7%
O=C(Cc1cn(Cc2ccc(Cl)c(Cl)c2)c2ccccc12)N1CCOCC1	81.9%
O=C(CCc1cn(Cc2ccc(Cl)c(Cl)c2)c2ccccc12)N1CCOCC1	38.5%
COc1ccc2c(c1)c(CCCC(=O)N1CCOCC1)c(C)n2C(=O)c1ccc(Cl)cc1	70.2%
COc1ccc2[nH]c(C)c(CCCC(=O)N3CCN(C(=O)OC(C)(C)C)CC3)c2c1	71.2%
CC(c1cc2ccccc2s1)N(O)C(N)=O (stereo not drawn)	86.9%
O=C(CCCc1cn(Cc2ccccc2)c2ccccc12)N1CCOCC1	25.8%

Structure (SMILES)	inhibition
Cc1c(CCCC(=O)N2CCOCC2)c2cc(Cl)ccc2n1Cc1ccc(Cl)cc1	37.9%
O=C(CCCc1cn(C(=O)c2ccc(Cl)cc2)c2ccccc12)N1CCOCC1	32.4%
COc1ccc2c(c1)c(CCCC(=O)N1CCOCC1)c(C)n2Cc1ccc(C)cc1	26.4%
Cc1ccc(Cn2cc(CC(=O)N3CCOCC3)c3ccccc32)cc1	34.6%
COc1ccc2c(c1)c(CCCC(=O)N1CCN(C(=O)OC(C)(C)C)CC1)c(C)n2Cc1ccccc1	51.5%
CC(C)(C)OC(=O)N1CCN(C(=O)CCCc2cn(Cc3ccccc3)c3ccccc23)CC1	38.2%
Cc1[nH]c2ccc(Cl)cc2c1CCCC(=O)N1CCOCC1	71.3%
O=C(CCCc1c[nH]c2ccccc12)N1CCOCC1	62.3%
O=C(Cc1cn(C(=O)c2ccc(Cl)cc2)c2ccccc12)N1CCOCC1	22.4%
O=C(CCCc1cn(C(=O)c2ccccc2)c2ccccc12)N1CCOCC1	58.2%
COC1(c2cc(F)cc(OCCc3c[nH]c4ccccc34)c2)CCOCC1	64.2%
Cc1ccc(Cn2cc(CCCC(=O)N3CCOCC3)c3ccccc32)cc1	33.9%
COc1ccc2c(c1)c(CCCC(=O)N1CCOCC1)c(C)n2Cc1ccccc1	54.2%
COc1ccc2c(c1)c(CCCOc1cc(F)cc(C3(OC)CCOCC3)c1)c(C)n2Cc1ccccc1	46.5%
O=C(CCc1cn(C(=O)c2ccc(Cl)cc2)c2ccccc12)N1CCOCC1	26%
O=C(CCc1c[nH]c2ccccc12)N1CCOCC1	33%
O=C(CCc1cn(C(=O)c2ccccc2)c2ccccc12)N1CCOCC1	23.4%
COC1(c2cc(F)cc(OCCc3cn(Cc4ccccc4)c4ccccc34)c2)CCOCC1	31.8%
